Experimental data reported in ChEMBL document CHEMBL1128731, “Furanfurin and thiophenfurin: two novel tiazofurin analogues. Synthesis, structure, antitumor activity, and interactions with inosine monophosphate dehydrogenase” (J Med Chem, 1995).

Assays:
[1] = tested on: Mus musculus; test: Average weight change of mice from onset to termination of drug treatment at 6.2 mg/kg dose; format: functional
In short: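 Female BD2F1 mice (8 weeks, 20–22 g), eight per group, injected ip with 10^5 L1210 cells on day 0. From 24 h later, drug in 0.9% NaCl was given ip once daily for 9 days. Body weight change was averaged from onset to termination of treatment. Early deaths from toxicity were recorded.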

[2] = tested on: K562; test: Inhibitory concentration against K562 human myelogenous leukemia cell line; format: functional, cell-based
In short: (§1)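 Cells in log phase plated with a range of drug concentrations (B16 5×10^3 cells/well; P388, L1210, LLC 10^4 cells/well; HL-60, K562, LoVo 2.5×10^5 cells/well). Growth read by modified MTT after 72 h drug contact at 37 °C. IC50 taken as the concentration reducing optical absorption by 50%, from Chou regression analysis. Maximum concentration tested 200 μM.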

[3] = Ratio of IC50 against HL-60; format: functional
In short: (§2)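 Antiproliferative assay scoring [125I]-5-iodo-2'-deoxyuridine incorporation into DNA after 72 h drug–cell contact. Run on normal human bone marrow from five donors and in three assays on HL-60. Ratio is antilog(mean log IC50 or IC90) on bone marrow over the same on HL-60. Range limits are antilog(mean log IC50 ± 2SD).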

[4] = tested on: K562; test: Compound was tested for its effect on AMP ribonucleotide levels of K562 cell at 10 uM concentration; format: functional, Homo sapiens
In short: (§3)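 K562 cells (1×10^7) were treated with saline or agent for 2 h at 37 °C, harvested by centrifugation and washed with cold saline. They were extracted with cold 10% trichloroacetic acid, neutralized with 0.5 M tri-n-octylamine in freon, and analyzed by HPLC. Levels are in nmol/g and expressed as % of saline control. Significance was set at p < 0.05.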

[5] = tested on: K562; test: Compound was tested for its effect on ADP ribonucleotide levels of K562 cell at 100 uM concentration; format: functional, Homo sapiens; in short: as §3
[6] = tested on: K562; test: Compound was tested for its effect on IMPDH activity against K562 cells at 100 uM concentration; format: functional, Homo sapiens
In short: (§4)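 Log-phase K562 cells (1×10^6/mL) were exposed to saline or agent for 2 h at 37 °C, washed and lysed (Tris-HCl pH 7.4, NaCl, MgCl2, 0.5% NP-40, aprotinin). The cleared supernatant was incubated 30 min at 37 °C with 286 μM [2,8-3H]IMP and 1 mM NAD. Tritium release was counted by scintillation. Activity is nmol XMP/h/mg protein, also given as % of control.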

[7] = tested on: K562; test: Compound was tested for its effect on UDP ribonucleotide levels of K562 cell at 10 uM concentration; format: functional, Homo sapiens; in short: as §3
[8] = tested on: K562; test: Compound was tested for its effect on CTP ribonucleotide levels of K562 cell at 10 uM concentration; format: functional, Homo sapiens; in short: as §3
[9] = tested on: LoVo; test: Inhibitory concentration against LoVo human colon adenocarcinoma cell lines; format: functional, cell-based; in short: as §1
[10] = tested on: K562; test: Compound was tested for its effect on IMPDH activity against K562 cells at 10 uM concentration; format: functional, Homo sapiens; in short: as §4
[11] = IC90 ratio against bone marrow samples to HL-60; format: functional; in short: as §2
[12] = tested on: K562; test: Formation of NAD analogue by compound at 100 uM concentration against human myelogenous leukemia K562; format: functional
In short: (§5)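 K562 cells (1×10^7/10 mL) were labeled with 185 nM [2,8-3H]adenosine for 1 h at 37 °C, then given saline or analogue for 2 h. Cells were pelleted, washed with PBS and extracted in cold 10% trichloroacetic acid. Extracts were neutralized with 0.5 M tri-n-octylamine in freon and run on SAX HPLC with ammonium phosphate buffer. Results are pmol NAD analogue per 10^9 cells.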

[13] = tested on: K562; test: Formation of NAD analogue by compound at 50 uM concentration against human myelogenous leukemia K562; format: functional; in short: as §5
[14] = tested on: K562; test: Compound was tested for its effect on GTP ribonucleotide levels of K562 cell at 100 uM concentration; format: functional, Homo sapiens; in short: as §3
[15] = tested on: K562; test: Compound was tested for its effect on CDP ribonucleotide levels of K562 cell at 50 uM concentration; format: functional, Homo sapiens; in short: as §3
[16] = tested on: K562; test: Compound was tested for its effect on ADP ribonucleotide levels of K562 cell at 50 uM concentration; format: functional, Homo sapiens; in short: as §3
[17] = tested on: HL-60; test: Inhibitory concentration against human HL-60 cell line(activity expressed as range); format: functional; in short: as §2
[18] = tested on: K562; test: Compound was tested for its effect on UMP ribonucleotide levels of K562 cell at 100 uM concentration; format: functional, Homo sapiens; in short: as §3
[19] = tested on: K562; test: compound was tested for its effect on IMPDH activity against K562 cells at 100 uM concentration; format: functional, Homo sapiens
In short: (§6)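 K562 cells (1×10^6/mL, log phase) exposed 2 h at 37 °C to 10, 50 or 100 μM drug, or to saline. Cells washed and lysed in Tris-HCl pH 7.4/NaCl/MgCl2/NP-40/aprotinin, and the 13000g supernatant used as enzyme. Enzyme incubated 30 min at 37 °C with 286 μM [2,8-3H]IMP and 1 mM NAD. Tritium release counted; activity in nmol XMP/h/mg protein, as % of saline control.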

[20] = tested on: K562; test: Compound was tested for its effect on UTP ribonucleotide levels of K562 cell at 50 uM concentration; format: functional, Homo sapiens; in short: as §3
[21] = tested on: K562; test: Compound was tested for its effect on IMP ribonucleotide levels of K562 cell at 50 uM concentration; format: functional, Homo sapiens; in short: as §3
[22] = tested on: K562; test: Compound was tested for its effect on IMP ribonucleotide levels of K562 cell at 100 uM concentration; format: functional, Homo sapiens; in short: as §3
[23] = tested on: K562; test: Compound was tested for its effect on AMP ribonucleotide levels of K562 cell at 50 uM concentration; format: functional, Homo sapiens; in short: as §3
[24] = IC50 ratio against bone marrow samples to HL-60; format: functional; in short: as §2
[25] = species: Homo sapiens; test: Inhibitory concentration range against human bone marrow; format: functional; in short: as §2
[26] = tested on: K562; test: Compound was tested for its effect on GMP ribonucleotide levels of K562 cell at 100 uM concentration; format: functional, Homo sapiens; in short: as §3
[27] = tested on: K562; test: compound was tested for its effect on IMPDH activity against K562 cells at 10 uM concentration; format: functional, Homo sapiens; in short: as §6
[28] = tested on: L1210; test: Inhibitory concentration against L1210 murine lymphocytic leukemia; format: functional, cell-based; details: Mus musculus; in short: as §1
[29] = tested on: HL-60; test: Inhibitory concentration against HL-60 human promyelocytic leukemia; format: functional, cell-based; in short: as §1
[30] = tested on: K562; test: Compound was tested for its effect on AMP ribonucleotide levels of K562 cell at 100 uM concentration; format: functional, Homo sapiens; in short: as §3
[31] = tested on: K562; test: Compound was tested for its effect on GMP ribonucleotide levels of K562 cell at 10 uM concentration; format: functional, Homo sapiens; in short: as §3
[32] = tested on: Mus musculus; test: Compound was tested for ratio of survival time of treated to control mice x100 at 100 mg/kg dose; format: functional
In short: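 Female BD2F1 mice (8 weeks old, 20–22 g), eight per group, injected ip with 10^5 L1210 leukemia cells on day 0. Starting 24 h later, drug dissolved in 0.9% NaCl given ip once daily for 9 consecutive days. % T/C = survival time of treated/control mice × 100. Body weight change tracked from start to end of treatment.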

## NC(=O)c1csc([C@@H]2O[C@H](CO)[C@@H](O)[C@H]2O)c1
[1]
  Change: 8.5%
[2]
  IC50: 8.8 µM
[3]
  Ratio: 5.9
[4]
  Control: 156%
[5]
  Control: 105%
[6]
  Activity: 1.07
[7]
  Control: 134%
[8]
  Control: 32%
[9]
  IC50: 102 µM
[10]
  Activity: 2.8
[11]
  Ratio: >10
[12]
  Formation: 886 pmol/10^9 cells
[13]
  Formation: 505 pmol/10^9 cells
[14]
  Control: 58%
[15]
  Control: 82%
[16]
  Control: 114%
[17]
  IC90: 8.3 µM
[18]
  Control: 107%
[19]
  Control: 22%
[20]
  Control: 99%
[21]
  Control: 594%
[22]
  Control: 689%
[23]
  Control: 140%
[24]
  Ratio: 21.9
[25]
  IC90: >128 µM
[26]
  Control: 80%
[27]
  Control: 56%
[28]
  IC50: 7.6 µM
[29]
  IC50: 13.9 µM
[30]
  Control: 131%
[31]
  Control: 98%
[32]
  T/C: <100%
